Measurements from ChEMBL document CHEMBL4270578, “Synthesis and cytotoxic studies of novel 5-phenylisatin derivatives and their anti-migration and anti-angiogenic evaluation” (Eur J Med Chem, 2018).

How the values were obtained:
[1] = test system: HepG2; assay: Antiproliferative activity against human HepG2 cells after 48 hrs by MTT assay; type: functional, cell-based; conditions: HepG2, 48 h
[2] = test system: K562; assay: Antiproliferative activity against human K562 cells after 48 hrs by MTT assay; type: functional, cell-based; conditions: K562, 48 h
How it was run: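 MTT assay on K562 cells (RPMI-1640, 10% FBS) plated at 5 × 10^4 cells/ml for 2 h, then exposed to 10–100,000 nM compound for 48 h. MTT (5 mg/mL stock) added for 4 h before absorbance read. Viability normalized to DMSO controls (100%); IC50 from nonlinear regression, three independent assays.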

With `COc1ccc(CN2C(=O)C(O)c3cc(-c4ccc(OC)cc4)ccc32)cc1` (stereo not drawn) the IC50 [1] was 0.7 µM and the IC50 [2] was 0.14 µM.
Compound `COc1ccc(-c2ccc3c(c2)C(=O)C(=O)N3Cc2ccc(OC)c(OC)c2)cc1` has an IC50 [1] of 1.35 µM and an IC50 [2] of 0.06 µM.
`COc1ccc(-c2ccc3c(c2)C(=O)C(=O)N3Cc2ccc3ccccc3c2)cc1` gave an IC50 [1] of 0.38 µM.
Work on `COc1ccc(-c2ccc3c(c2)C(=O)C(=O)N3Cc2ccccc2)cc1` yielded an IC50 [1] of 1.36 µM and an IC50 [2] of 0.57 µM.
Compound `COc1ccc(CN2C(=O)C(=O)c3cc(-c4cccc(OC)c4)ccc32)cc1` has an IC50 [1] of 1.89 µM and an IC50 [2] of 0.1 µM.
`COc1ccc(CN2C(=O)C(=O)c3cccc(-c4ccc(OC)cc4)c32)cc1` was tested, and the IC50 [1] was 8.56 µM and the IC50 [2] was 4.43 µM.
For `COc1ccc2c(c1)C(=O)C(=O)N2` [5-METHOXYISATIN], the IC50 [1] was > 10 µM and the IC50 [2] was > 10 µM.
Compound `COc1ccc(-c2ccc3c(c2)C(=O)C(=O)N3)cc1` has an IC50 [1] of 0.96 µM and an IC50 [2] of 6.92 µM.
For `CCCCc1ccc2c(c1)C(=O)C(=O)N2`, the IC50 [1] was > 10 µM and the IC50 [2] was > 10 µM.
`COc1ccc(CN2C(=O)C(=O)c3cc(-c4ccc(OC)c(OC)c4)ccc32)cc1` was tested, and the IC50 [1] was > 10 µM and the IC50 [2] was 0.26 µM.
With `COc1ccc(CN2C(=O)Cc3cc(-c4ccc(OC)cc4)ccc32)cc1` the IC50 [1] was > 10 µM and the IC50 [2] was > 10 µM.
In the case of `COc1ccc(-c2ccc3c(c2)C(=O)C(=O)N3c2ccc(OC)cc2)cc1`, the IC50 [1] is reported as > 10 µM and the IC50 [2] is reported as > 10 µM.
For `COc1ccc(-c2ccc3c(c2)C(=O)C(=O)N3C)cc1`, the IC50 [1] was 6.67 µM and the IC50 [2] was 4.98 µM.
With `COc1ccc(CN2C(=O)C(=O)c3c(-c4ccc(OC)cc4)cccc32)cc1` the IC50 [1] was > 10 µM and the IC50 [2] was > 10 µM.
`COc1ccc(CN2C(=O)/C(=N\O)c3cc(-c4ccc(OC)cc4)ccc32)cc1` was tested, and the IC50 [1] was > 10 µM and the IC50 [2] was > 10 µM.
Work on `COc1ccc(-c2ccc3c(c2)C(=O)C(=O)N3Cc2ccc(C)cc2)cc1` yielded an IC50 [1] of 0.33 µM and an IC50 [2] of 0.27 µM.
In the case of `COc1ccc(CN2C(=O)C(=O)c3cc(-c4ccccc4OC)ccc32)cc1`, the IC50 [1] is reported as > 10 µM and the IC50 [2] is reported as 0.37 µM.
Compound `COc1ccc(CN2C(=O)C(=O)c3cc(-c4cc(OC)cc(OC)c4)ccc32)cc1` has an IC50 [1] of 1.2 µM and an IC50 [2] of 0.51 µM.
`CCN1C(=O)C(=O)c2cc(-c3ccc(OC)cc3)ccc21` gave an IC50 [1] of 4.47 µM and an IC50 [2] of 2.2 µM.
With `O=C1Nc2ccccc2C1=O` [ISATIN] the IC50 [1] was > 10 µM and the IC50 [2] was > 10 µM.
With `O=C1Nc2ccc(F)cc2C1=O` [5-FLUOROISATIN] the IC50 [1] was > 10 µM and the IC50 [2] was > 10 µM.
`COc1ccc(-c2ccc3c(c2)C(=O)C(=O)N3Cc2ccc3c(c2)OCO3)cc1` showed an IC50 [1] of 0.44 µM and an IC50 [2] of 0.03 µM.
For `CCOC(=O)/C=C1\C(=O)N(Cc2ccc(OC)cc2)c2ccc(-c3ccc(OC)cc3)cc21`, the IC50 [1] was 3.39 µM and the IC50 [2] was 1.24 µM.
With `Cc1ccc(-c2ccc3c(c2)C(=O)C(=O)N3)cc1` the IC50 [1] was 6 µM and the IC50 [2] was > 10 µM.
`COc1ccc(-c2ccc3c(c2)C(=O)C(=O)N3Cc2ccc(Cl)cc2)cc1` was tested, and the IC50 [1] was 0.25 µM and the IC50 [2] was 0.35 µM.
In the case of `O=C1Nc2ccc(-c3ccc(C(F)(F)F)cc3)cc2C1=O`, the IC50 [1] is reported as 5.43 µM and the IC50 [2] is reported as > 10 µM.
For `Cc1ccc2c(c1)C(=O)C(=O)N2`, the IC50 [1] was > 10 µM and the IC50 [2] was > 10 µM.
`COc1ccc(CN2C(=O)C(=O)c3cc(-c4ccc(Cl)cc4)ccc32)cc1` gave an IC50 [1] of 0.38 µM and an IC50 [2] of 0.23 µM.
With `COc1ccc(CN2C(=O)C(=O)c3ccc(-c4ccc(OC)cc4)cc32)cc1` the IC50 [1] was > 10 µM and the IC50 [2] was 7.46 µM.
Work on `COc1ccc(CN2C(=O)C(=O)c3cc(-c4ccc(C(F)(F)F)cc4)ccc32)cc1` yielded an IC50 [1] of 0.82 µM and an IC50 [2] of 0.35 µM.
Work on `COc1ccc(-c2ccc3c(c2)C(=O)C(=O)N3Cc2ccc(C(F)(F)F)cc2)cc1` yielded an IC50 [1] of 0.38 µM and an IC50 [2] of 0.27 µM.
In the case of `COc1ccc(CN2C(=O)/C(=C\c3ccc(C(C)C)cc3)c3cc(-c4ccc(OC)cc4)ccc32)cc1`, the IC50 [1] is reported as > 10 µM and the IC50 [2] is reported as > 10 µM.
In the case of `COc1ccc(CN2C(=O)C(=O)c3cc(-c4ccsc4)ccc32)cc1`, the IC50 [1] is reported as 3.67 µM and the IC50 [2] is reported as 0.08 µM.
In the case of `O=C1Nc2ccc(Br)cc2C1=O`, the IC50 [1] is reported as > 10 µM and the IC50 [2] is reported as > 10 µM.
In the case of `O=C1Nc2ccc(Cl)cc2C1=O`, the IC50 [1] is reported as > 10 µM and the IC50 [2] is reported as > 10 µM.
For `COc1ccc(CN2C(=O)C(=O)c3cc(-c4ccc(F)cc4)ccc32)cc1`, the IC50 [1] was 3.15 µM and the IC50 [2] was 0.24 µM.
For `COc1ccc(CN2C(=O)C(=O)c3cc(-c4ccc(C#N)cc4)ccc32)cc1`, the IC50 [1] was 0.89 µM and the IC50 [2] was 0.26 µM.
`COc1ccc(CN2C(=O)C(=O)c3cc(-c4ccc(OC(F)(F)F)cc4)ccc32)cc1` was tested, and the IC50 [1] was 0.41 µM and the IC50 [2] was 0.06 µM.
With `COc1ccc(CN2C(=O)C(=O)c3cc(-c4ccc5ccccc5c4)ccc32)cc1` the IC50 [1] was > 10 µM and the IC50 [2] was 0.34 µM.
Work on `COc1ccc(-c2ccc3c(c2)C(=O)C(=O)N3CCOc2ccccc2)cc1` yielded an IC50 [1] of 0.7 µM and an IC50 [2] of 0.4 µM.
In the case of `O=C1Nc2ccc(-c3ccccc3)cc2C1=O`, the IC50 [1] is reported as 5.33 µM and the IC50 [2] is reported as > 10 µM.
`COc1ccc(CN2C(=O)C(=O)c3cc(-c4ccc(OC(C)C)cc4)ccc32)cc1` was tested, and the IC50 [1] was > 10 µM and the IC50 [2] was 0.31 µM.
With `COc1ccc(-c2ccc3c(c2)C(=O)C(=O)N3Cc2cccc(Cl)c2)cc1` the IC50 [1] was 0.32 µM and the IC50 [2] was 0.2 µM.
For `COc1ccc(CN2C(=O)C(C)(O)c3cc(-c4ccc(OC)cc4)ccc32)cc1` (stereo not drawn), the IC50 [1] was > 10 µM and the IC50 [2] was > 10 µM.
`COc1ccc(CN2C(=O)C(=O)c3cc(-c4ccc(C)cc4)ccc32)cc1` was tested, and the IC50 [1] was > 10 µM and the IC50 [2] was 0.4 µM.
In the case of `COc1ccc(CN2C(=O)C(=O)c3cc(-c4ccccc4)ccc32)cc1`, the IC50 [1] is reported as 1.08 µM and the IC50 [2] is reported as 0.15 µM.
Work on `COc1ccc(-c2ccc3c(c2)C(=O)C(=O)N3Cc2ccccc2Cl)cc1` yielded an IC50 [1] of 0.6 µM and an IC50 [2] of 0.38 µM.
Compound `COc1ccc(-c2ccc3c(c2)C(=O)C(=O)N3Cc2ccccc2OC)cc1` has an IC50 [1] of 0.13 µM and an IC50 [2] of 0.04 µM.
`COc1ccc(CN2C(=O)/C(=C\c3ccc(C(F)(F)F)cc3)c3cc(-c4ccc(OC)cc4)ccc32)cc1` was tested, and the IC50 [1] was > 10 µM and the IC50 [2] was 1.9 µM.
`C=CCN1C(=O)C(=O)c2cc(-c3ccc(OC)cc3)ccc21` was tested, and the IC50 [1] was 7.09 µM and the IC50 [2] was 0.39 µM.
`COc1ccc(-c2ccc3c(c2)C(=O)C(=O)N3Cc2cc(C)cc(C)c2)cc1` was tested, and the IC50 [1] was 0.41 µM and the IC50 [2] was 0.14 µM.
In the case of `COc1ccc(CN2C(=O)C(=O)c3cc(-c4ccc(O)cc4)ccc32)cc1`, the IC50 [1] is reported as > 10 µM and the IC50 [2] is reported as 0.06 µM.
`COc1ccc(CN2C(=O)C(=O)c3cc(-c4ccc(F)c(Cl)c4)ccc32)cc1` was tested, and the IC50 [1] was > 10 µM and the IC50 [2] was 0.38 µM.
`COc1ccc(CN2C(=O)C(F)(F)c3cc(-c4ccc(OC)cc4)ccc32)cc1` was tested, and the IC50 [1] was > 10 µM and the IC50 [2] was > 10 µM.
`COc1ccc(CN2C(=O)/C(=C\c3ccccc3)c3cc(-c4ccc(OC)cc4)ccc32)cc1` was tested, and the IC50 [1] was > 10 µM and the IC50 [2] was > 10 µM.
In the case of `COc1ccc(CN2C(=O)C(=O)c3cc(-c4ccncc4)ccc32)cc1`, the IC50 [1] is reported as > 10 µM and the IC50 [2] is reported as 0.04 µM.
`COc1ccc(-c2ccc3c(c2)C(=O)C(=O)N3Cc2ccc(C#N)cc2)cc1` was tested, and the IC50 [1] was 1 µM and the IC50 [2] was 0.38 µM.
For `COc1ccc(-c2ccc3c(c2)C(=O)C(=O)N3Cc2ccc(Cl)c(Cl)c2)cc1`, the IC50 [1] was 0.99 µM and the IC50 [2] was 0.43 µM.
For `COc1ccc(-c2ccc3c(c2)C(=O)C(=O)N3Cc2cccc(OC)c2)cc1`, the IC50 [1] was 0.7 µM.
`COc1ccc(CN2C(=O)C(=O)c3cc(-c4ccc(C(C)(C)C)cc4)ccc32)cc1` was tested, and the IC50 [1] was 4.58 µM and the IC50 [2] was 2.25 µM.
`COc1ccc(-c2ccc3c(c2)C(=O)C(=O)N3Cc2ccc(F)cc2)cc1` showed an IC50 [1] of 1.12 µM and an IC50 [2] of 0.56 µM.
With `COC(=O)/C=C1\C(=O)N(Cc2ccc(OC)cc2)c2ccc(-c3ccc(OC)cc3)cc21` the IC50 [1] was 4.73 µM and the IC50 [2] was 1.9 µM.
In the case of `CC[C@@]1(O)C(=O)OCc2c1cc1n(c2=O)Cc2cc3ccccc3nc2-1` [CAMPTOTHECIN], the IC50 [1] is reported as 0.37 µM and the IC50 [2] is reported as 0.07 µM.
`COc1ccc(CN2C(=O)C3(OCCO3)c3cc(-c4ccc(OC)cc4)ccc32)cc1` was tested, and the IC50 [1] was > 10 µM and the IC50 [2] was > 10 µM.
With `COc1ccc(-c2ccc3c(c2)C(=O)C(=O)N3Cc2ccc(Br)cc2)cc1` the IC50 [1] was 0.7 µM and the IC50 [2] was 0.1 µM.
